Converted amounts (≈) assume the structure as drawn.
Assays:
MDA-MB-231 = assay: Cytotoxicity against human MDA-MB-231 cells after 3 days by MTT assay; assay type: functional, cell-based; conditions: MDA-MB-231, 72 h
In short: (§1)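 Freshly trypsinized cells seeded at 5000-10 000 per well, compounds added from DMSO-diluted stock; 3 days culture. Attached cells then given MTT (0.5 mg/mL, 1 h), formazan dissolved in DMSO, absorbance read at 550 nm. IC50 taken as concentration reducing cell growth by 50%.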

HepG2 = assay: Cytotoxicity against human HepG2 cells after 3 days by MTT assay; assay type: functional, cell-based; conditions: HepG2, 72 h; in short: as §1
[1] = Cytotoxicity against human Hep3B cells after 3 days by MTT assay; assay type: functional, cell-based, Hep 3B2; conditions: 72 h; in short: as §1
MCF7 = assay: Cytotoxicity against human MCF7 cells after 3 days by MTT assay; assay type: functional, cell-based; conditions: MCF7, 72 h; in short: as §1

Structure (SMILES): CC(=O)O[C@@H]1C[C@@]2(C)[C@@H](CC[C@@H]3[C@@H]2[C@@H](O)C[C@]24C(=O)O[C@]5(C)[C@H]2[C@H](C[C@@H]34)O[C@]52C[C@H](C)C(C)(C)O2)C[C@@H]1O
- IC50 (MDA-MB-231): > 30 µg/mL
- IC50 (HepG2): 27.6 µg/mL (≈ 51.8 µM)
- IC50 [1]: > 30 µg/mL
- IC50 (MCF7): > 30 µg/mL

Structure (SMILES): CC(=O)O[C@@H]1C[C@@]2(C)[C@@H](CC[C@@H]3[C@@H]2[C@@H](O)C[C@@]2(C)[C@H]3C[C@@H]3O[C@]4(C[C@H](C)C(C)(C)O4)[C@](C)(O)[C@@H]32)C[C@@H]1O [EPIHIPPURIN 1]
- IC50 (MDA-MB-231): 2.64 µg/mL (≈ 5.07 µM)
- IC50 (HepG2): 4.64 µg/mL (≈ 8.91 µM)
- IC50 [1]: 0.68 µg/mL (≈ 1.31 µM)
- IC50 (MCF7): 4.54 µg/mL (≈ 8.72 µM)

Structure (SMILES): CC(=O)O[C@@H]1CC[C@@]2(C)[C@@H](CC[C@@H]3[C@@H]2[C@@H](O)C[C@]24C(=O)O[C@]5(C)[C@H]2[C@H](C[C@@H]34)O[C@]52C[C@H](C)C(C)(C)O2)C1
- IC50 (MDA-MB-231): > 20 µg/mL
- IC50 (HepG2): > 20 µg/mL
- IC50 (MCF7): > 20 µg/mL

Structure (SMILES): CC(=O)O[C@H]1C[C@@H]2CC[C@@H]3[C@H]([C@@H](O)C[C@@]4(C)[C@H]3C[C@@H]3O[C@]5(C[C@H](C)C(C)(C)O5)[C@](C)(O)[C@@H]34)[C@@]2(C)C[C@H]1O
- IC50 (MDA-MB-231): 0.74 µg/mL (≈ 1.42 µM)
- IC50 (HepG2): 2.06 µg/mL (≈ 3.96 µM)
- IC50 [1]: 1.46 µg/mL (≈ 2.8 µM)
- IC50 (MCF7): 2.41 µg/mL (≈ 4.63 µM)

Structure (SMILES): C[C@H]1C[C@]2(O[C@H]3C[C@H]4[C@@H]5CC[C@H]6C[C@H](O)CC[C@]6(C)[C@H]5[C@@H](O)C[C@]4(C)[C@H]3[C@@]2(C)O)OC1(C)C [EPIHIPPURISTANOL]
- IC50 (MDA-MB-231): 0.13 µg/mL (≈ 0.281 µM)
- IC50 (HepG2): 0.08 µg/mL (≈ 0.173 µM)
- IC50 [1]: 0.1 µg/mL (≈ 0.216 µM)
- IC50 (MCF7): 0.2 µg/mL (≈ 0.432 µM)

Structure (SMILES): C[C@H]1C[C@]2(O[C@H]3C[C@H]4[C@@H]5CC[C@H]6C[C@H](O)[C@H](O)C[C@]6(C)[C@H]5[C@@H](O)C[C@@]45C(=O)O[C@]2(C)[C@@H]35)OC1(C)C
- IC50 (MDA-MB-231): > 30 µg/mL
- IC50 (HepG2): > 30 µg/mL
- IC50 [1]: 23.8 µg/mL (≈ 48.6 µM)
- IC50 (MCF7): > 30 µg/mL

Structure (SMILES): C[C@H]1C[C@]2(O[C@H]3C[C@H]4[C@@H]5CC[C@H]6C[C@H](O)[C@H](O)C[C@]6(C)[C@H]5[C@@H](O)C[C@]4(C)[C@H]3[C@@]2(C)O)OC1(C)C
- IC50 (MDA-MB-231): 0.75 µg/mL (≈ 1.57 µM)
- IC50 (HepG2): 0.62 µg/mL (≈ 1.3 µM)
- IC50 [1]: 0.77 µg/mL (≈ 1.61 µM)
- IC50 (MCF7): 0.59 µg/mL (≈ 1.23 µM)

Structure (SMILES): CC(=O)O[C@@H]1C[C@@]2(C)[C@@H](CC[C@@H]3[C@@H]2[C@@H](O)C[C@@]2(C)[C@H]3C[C@@H]3O[C@@]4(C[C@H](C)C(C)(C)O4)[C@](C)(O)[C@@H]32)C[C@@H]1O
- IC50 (MDA-MB-231): 0.41 µg/mL (≈ 0.787 µM)
- IC50 (HepG2): 0.56 µg/mL (≈ 1.08 µM)
- IC50 [1]: 0.1 µg/mL (≈ 0.192 µM)
- IC50 (MCF7): 0.53 µg/mL (≈ 1.02 µM)

Structure (SMILES): CC(=O)O[C@@H]1CC[C@@]2(C)[C@@H](CC[C@@H]3[C@@H]2[C@@H]2C[C@]45[C@H](O2)O[C@]2(C)[C@H]4[C@H](C[C@@H]35)O[C@]23C[C@H](C)C(C)(C)O3)C1
- IC50 (MDA-MB-231): > 20 µg/mL
- IC50 (HepG2): > 20 µg/mL
- IC50 (MCF7): > 20 µg/mL

Structure (SMILES): CC(=O)O[C@H]1C[C@@H]2CC[C@@H]3[C@H]([C@@H]4C[C@]56[C@H](O4)O[C@]4(C)[C@H]5[C@H](C[C@@H]36)O[C@]43C[C@H](C)C(C)(C)O3)[C@@]2(C)C[C@H]1OC(C)=O
- IC50 (MDA-MB-231): > 20 µg/mL
- IC50 (HepG2): > 20 µg/mL
- IC50 (MCF7): > 20 µg/mL

Structure (SMILES): CC(=O)O[C@H]1C[C@@H]2CC[C@@H]3[C@H]([C@@H](O)C[C@]45[C@H](O)O[C@]6(C)[C@H]4[C@H](C[C@@H]35)O[C@]63C[C@H](C)C(C)(C)O3)[C@@]2(C)C[C@H]1OC(C)=O
- IC50 (MDA-MB-231): > 20 µg/mL
- IC50 (HepG2): > 20 µg/mL
- IC50 (MCF7): 11.4 µg/mL (≈ 19.7 µM)

Structure (SMILES): CC(=O)O[C@H]1C[C@@H]2CC[C@@H]3[C@H]([C@@H](O)C[C@]45C(=O)O[C@]6(C)[C@H]4[C@H](C[C@@H]35)O[C@]63C[C@H](C)C(C)(C)O3)[C@@]2(C)C[C@H]1OC(C)=O
- IC50 (MDA-MB-231): > 20 µg/mL
- IC50 (HepG2): > 20 µg/mL
- IC50 (MCF7): 19.6 µg/mL (≈ 34.1 µM)

Structure (SMILES): CC(=O)O[C@H]1C[C@@H]2CC[C@@H]3[C@H]([C@@H](O)C[C@@]4(C)[C@H]3C[C@@H]3O[C@@]5(C[C@H](C)C(C)(C)O5)[C@](C)(O)[C@@H]34)[C@@]2(C)C[C@H]1O
- IC50 (MDA-MB-231): 0.21 µg/mL (≈ 0.403 µM)
- IC50 (HepG2): 0.72 µg/mL (≈ 1.38 µM)
- IC50 [1]: 0.46 µg/mL (≈ 0.883 µM)
- IC50 (MCF7): 1.07 µg/mL (≈ 2.05 µM)

Structure (SMILES): C[C@H]1C[C@]2(O[C@H]3C[C@H]4[C@@H]5CC[C@H]6C[C@H](O)CC[C@]6(C)[C@H]5[C@@H](O)C[C@@]45C(=O)O[C@]2(C)[C@@H]35)OC1(C)C
- IC50 (MDA-MB-231): > 20 µg/mL
- IC50 (HepG2): > 20 µg/mL
- IC50 (MCF7): > 20 µg/mL

Structure (SMILES): CC(=O)O[C@@H]1CC[C@@]2(C)[C@@H](CC[C@@H]3[C@@H]2[C@@H](O)C[C@]24[C@H](O)O[C@]5(C)[C@H]2[C@H](C[C@@H]34)O[C@]52C[C@H](C)C(C)(C)O2)C1 [HIPPURISTANOHEMIACETAL]
- IC50 (MDA-MB-231): > 20 µg/mL
- IC50 (HepG2): > 20 µg/mL
- IC50 (MCF7): 12.7 µg/mL (≈ 24.5 µM)

From ChEMBL document CHEMBL1158785, “Polyoxygenated steroids from the gorgonian Isis hippuris” (J Nat Prod, 2005)
